Results published in ChEMBL document CHEMBL4706681, “New 2-Pyrazoline and Hydrazone Derivatives as Potent and Selective Monoamine Oxidase A Inhibitors” (J Med Chem, 2021).
pKi: −log10 of the molar value. Active and inactive are the calls of the source. The calls are words filed in the database; no cut-off is given here.

Test system: not listed separately
Test: Ex vivo inhibition of MAOA in CD1 mouse brain homogenates assessed as assessed as inhibition of 5-HT deamination by measuring 5-HIAA metabolite levels at 30 mg/kg, po administered as single acute dose via gavage and measured after 1 hr by HPLC analysis (reference value: 0.28 +/- 0.011 ug/g)
Assay type: functional
Conditions: not given

Question: For COc1ccc(C2=NN(C(=O)Cn3c(=O)oc4ccccc43)C(c3ccccc3Cl)C2)cc1 (configuration not stated), which Activity is on record?
Answer: 0.35 µg/g

Test system: not listed separately
Test: Cytotoxicity against human HepG2 cells assessed as cell viability at 15 uM incubated for 2 hrs by MTT assay relative to control
Assay type: cell-based
Conditions: read-out: Activity
Summary of the method: (§1)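 HepG2 human hepatoma cells; viability read by MTT assay, with 0.1% DMSO as vehicle control. Viability given as % of control, mean ± SEM (n = 3); p < 0.05 taken as significant.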

Question: For COc1ccc(C2=NN(C(=O)Cn3c(=O)oc4ccccc43)C(c3ccccc3Cl)C2)cc1 (configuration not stated), which viability at 2 h, 15 µM is on record?
Answer: 90%

Test system: not listed separately
Test: Selectivity index, ratio of Ki for inhibition of recombinant human MAO-A to Ki for inhibition of recombinant human MAO-B using p-tyramine as substrate
Conditions: not given

Question: With COc1ccc(C2=NN(C(=O)Cn3c(=O)oc4ccccc43)C(c3ccccc3Cl)C2)cc1 (configuration not stated) as the compound, how does the Ratio Ki read?
Answer: 8 10^-4No_unit

Test system: not listed separately
Test: Ex vivo inhibition of MAOA in CD1 mouse brain homogenates assessed as dopamine levels at 30 mg/kg, po administered as single acute dose via gavage and measured after 1 hr by ELISA kit method (reference value: 7.08 +/- 0.58 ug/g)
Assay type: functional
Conditions: not given

Question: Which Activity does the source give for COc1ccc(C2=NN(C(=O)Cn3c(=O)oc4ccccc43)C(c3ccccc3Cl)C2)cc1 (configuration not stated) here?
Answer: 7.1 µg/g

Test system: not listed separately
Test: Cytotoxicity against human HepG2 cells assessed as cell viability at 7.5 uM incubated for 2 hrs by MTT assay relative to control
Assay type: cell-based
Conditions: read-out: Activity
Summary of the method: as §1

Question: For COc1ccc(C2=NN(C(=O)Cn3c(=O)oc4ccccc43)C(c3ccccc3Cl)C2)cc1 (configuration not stated), which viability at 2 h, 7.5 µM is on record?
Answer: 91.2%

Test system: not listed separately
Test: Ex vivo inhibition of MAOA in CD1 mouse brain homogenates assessed as 5-HT levels at 30 mg/kg, po administered as single acute dose via gavage and measured after 1 hr by ELISA kit method (reference value: 0.80 +/- 0.006 ug/g)
Assay type: functional
Conditions: not given

Question: With COc1ccc(C2=NN(C(=O)Cn3c(=O)oc4ccccc43)C(c3ccccc3Cl)C2)cc1 (configuration not stated) as the compound, how does the Activity read?
Answer: 0.98 µg/g

Target: T1, Amine oxidase [flavin-containing] B (Homo sapiens, UniProt P27338)
T1 sequence (P27338 whole entry): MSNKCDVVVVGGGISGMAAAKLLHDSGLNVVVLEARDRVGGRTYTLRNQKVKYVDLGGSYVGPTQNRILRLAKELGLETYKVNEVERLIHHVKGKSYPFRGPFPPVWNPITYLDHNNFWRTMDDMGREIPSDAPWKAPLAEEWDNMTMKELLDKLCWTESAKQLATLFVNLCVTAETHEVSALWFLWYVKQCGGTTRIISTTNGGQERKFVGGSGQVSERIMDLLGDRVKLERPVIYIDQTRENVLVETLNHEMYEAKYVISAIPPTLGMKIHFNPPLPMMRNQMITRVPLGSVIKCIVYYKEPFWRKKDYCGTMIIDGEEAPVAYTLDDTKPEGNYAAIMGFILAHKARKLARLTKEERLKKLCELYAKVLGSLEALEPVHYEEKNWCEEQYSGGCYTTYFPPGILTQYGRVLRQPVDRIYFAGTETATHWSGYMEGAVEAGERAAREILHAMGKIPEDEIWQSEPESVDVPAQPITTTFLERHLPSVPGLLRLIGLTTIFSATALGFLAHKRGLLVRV
Test: Inhibition of recombinant human MAO-B expressed in baculovirus infected BTI insect cells using p-tyramine as substrate incubated for 30 mins by Amplex red reagent based fluorescence analysis
Assay type: cell-based
Conditions: not given

Question: With COc1ccc(C2=NN(C(=O)Cn3c(=O)oc4ccccc43)C(c3ccccc3Cl)C2)cc1 (configuration not stated) as the compound, how does the pKi read?
Answer: 5.90

Target: T1, Amine oxidase [flavin-containing] B
Test: Reversible inhibition of human MAO-B assessed as residual enzyme activity at 4 fold IC50 incubated for 15 mins and measured 24 hrs post dialysis relative to control
Conditions: 24.25 h, time 1455 min
Summary of the method: (§2)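 Dialysed (MWCO 12 000) at 4 °C for 24 h against 100 mM potassium phosphate pH 7.4, 5% sucrose, buffer changed twice. Dialysed and undialysed mixtures assayed together; residual activity from triplicates.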

Question: Which Activity does the source give for COc1ccc(C2=NN(C(=O)Cn3c(=O)oc4ccccc43)C(c3ccccc3Cl)C2)cc1 (configuration not stated) here?
Answer: 91.5%

Target: T1, Amine oxidase [flavin-containing] B
Test: Reversible inhibition of human MAO-B assessed as residual enzyme activity at 4 fold IC50 incubated for 15 mins and measured before dialysis relative to control
Conditions: not given
Summary of the method: as §2

Question: Which Activity does the source give for COc1ccc(C2=NN(C(=O)Cn3c(=O)oc4ccccc43)C(c3ccccc3Cl)C2)cc1 (configuration not stated) here?
Answer: 78.2%

Test system: Mus musculus
Test: Antidepressant-like activity in CD1 mouse assessed as reduction in immobility time at 30 mg/kg, po administered via gavage for 7 days and measured 1 h post last dose by Porsolt-forced swim test
Assay type: functional, organism-based
Conditions: time 7.0 day
Summary of the method: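 Male albino CD-1 mice (20–25 g), 12 h light/dark, food and water ad libitum. Dosed by oral gavage once daily for 7 days in 200 μL 0.5% CMC; vehicle-only controls. […] Forced swim test run 1 h after the last dose. Immobility scored every 60 s over 6 min; n = 8–12.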

Question: For COc1ccc(C2=NN(C(=O)Cn3c(=O)oc4ccccc43)C(c3ccccc3Cl)C2)cc1 (configuration not stated), which Activity is on record?
Answer: Active

Test system: not listed separately
Test: Ex vivo inhibition of MAOA in CD1 mouse brain homogenates assessed as assessed as inhibition of dopamine deamination by measuring DOPAC metabolite levels at 30 mg/kg, po administered as single acute dose via gavage and measured after 1 hr by HPLC analysis (reference value: 1.22 +/- 0.2 ug/g)
Assay type: functional
Conditions: not given

Question: Which Activity does the source give for COc1ccc(C2=NN(C(=O)Cn3c(=O)oc4ccccc43)C(c3ccccc3Cl)C2)cc1 (configuration not stated) here?
Answer: 1.24 µg/g

Test system: not listed separately
Test: Cytotoxicity against human HepG2 cells assessed as cell viability at 30 uM incubated for 2 hrs by MTT assay relative to control
Assay type: cell-based
Conditions: read-out: Activity
Summary of the method: as §1

Question: Which viability at 2 h, 30 µM does the source give for COc1ccc(C2=NN(C(=O)Cn3c(=O)oc4ccccc43)C(c3ccccc3Cl)C2)cc1 (configuration not stated) here?
Answer: 85%

Test system: not listed separately
Test: Permeability of compound in PBS/EtOH buffer (70:30) at 25 ug/ml incubated for 16 hrs by UV plate reader based PAMPA-BBB
Conditions: not given

Question: Which Papp at 16 h, 25 ug/ml does the source give for COc1ccc(C2=NN(C(=O)Cn3c(=O)oc4ccccc43)C(c3ccccc3Cl)C2)cc1 (configuration not stated) here?
Answer: 11 ×10⁻⁶ cm/s

Test system: not listed separately
Test: Ex vivo inhibition of MAOA in CD1 mouse brain homogenates assessed as MAOA level at 30 mg/kg, po administered as subchronic dose via gavage for 7 days and measured 1 hr post last dose by monoamine oxidase assay (reference value: 0.40 +/- 0.005 nmol/min/mg)
Assay type: functional
Conditions: time 7 day

Question: With COc1ccc(C2=NN(C(=O)Cn3c(=O)oc4ccccc43)C(c3ccccc3Cl)C2)cc1 (configuration not stated) as the compound, how does the Activity read?
Answer: 0.24 nmol/min/mg

Test system: not listed separately
Test: Ex vivo inhibition of MAOA in CD1 mouse brain homogenates assessed as 5-HT levels at 30 mg/kg, po administered as subchronic dose via gavage for 7 days and measured 1 hr post last dose by ELISA kit method (reference value: 0.78 +/- 0.01 ug/g)
Assay type: functional
Conditions: time 7 day

Question: Which Activity does the source give for COc1ccc(C2=NN(C(=O)Cn3c(=O)oc4ccccc43)C(c3ccccc3Cl)C2)cc1 (configuration not stated) here?
Answer: 1.19 µg/g

Target: T2, Amine oxidase [flavin-containing] A (Homo sapiens, UniProt P21397)
T2 sequence (P21397 whole entry): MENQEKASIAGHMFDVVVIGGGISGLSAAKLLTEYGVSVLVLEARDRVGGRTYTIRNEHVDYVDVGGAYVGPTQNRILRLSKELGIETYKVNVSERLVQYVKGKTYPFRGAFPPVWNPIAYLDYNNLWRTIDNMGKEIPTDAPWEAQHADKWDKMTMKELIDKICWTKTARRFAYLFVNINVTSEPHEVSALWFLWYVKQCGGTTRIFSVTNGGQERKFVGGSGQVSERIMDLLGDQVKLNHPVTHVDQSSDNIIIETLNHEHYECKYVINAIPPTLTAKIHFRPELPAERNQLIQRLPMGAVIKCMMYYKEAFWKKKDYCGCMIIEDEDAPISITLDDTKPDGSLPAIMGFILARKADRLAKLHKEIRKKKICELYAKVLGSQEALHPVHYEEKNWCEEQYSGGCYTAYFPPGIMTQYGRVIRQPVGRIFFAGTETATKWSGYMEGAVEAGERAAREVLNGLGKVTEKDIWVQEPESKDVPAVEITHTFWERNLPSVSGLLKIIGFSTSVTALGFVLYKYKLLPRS
Test: Reversible inhibition of human MAO-A assessed as residual enzyme activity at 4 fold IC50 incubated for 15 mins and measured before dialysis by dialysis method relative to control
Conditions: not given
Summary of the method: as §2

Question: For COc1ccc(C2=NN(C(=O)Cn3c(=O)oc4ccccc43)C(c3ccccc3Cl)C2)cc1 (configuration not stated), which Activity is on record?
Answer: 18.11%

Target: T2, Amine oxidase [flavin-containing] A
Test: Reversible inhibition of human MAO-A assessed as residual enzyme activity at 4 fold IC50 incubated for 15 mins and measured 24 hrs post dialysis by dialysis method relative to control
Conditions: 24.25 h, time 1455 min
Summary of the method: as §2

Question: Which Activity does the source give for COc1ccc(C2=NN(C(=O)Cn3c(=O)oc4ccccc43)C(c3ccccc3Cl)C2)cc1 (configuration not stated) here?
Answer: 90.16%

Target: T2, Amine oxidase [flavin-containing] A
Test: Inhibition of recombinant human MAO-A expressed in baculovirus infected BTI insect cells using p-tyramine as substrate incubated for 30 mins by Amplex red reagent based fluorescence analysis
Conditions: not given

Question: With COc1ccc(C2=NN(C(=O)Cn3c(=O)oc4ccccc43)C(c3ccccc3Cl)C2)cc1 (configuration not stated) as the compound, how does the pKi read?
Answer: 9.00

Test system: not listed separately
Test: Ex vivo inhibition of MAOA in CD1 mouse brain homogenates assessed as MAOA level at 30 mg/kg, po administered as single acute dose via gavage and measured after 1 hr by monoamine oxidase assay (reference value: 0.40 +/- 0.012 nmol/min/mg)
Assay type: functional
Conditions: not given

Question: Which Activity does the source give for COc1ccc(C2=NN(C(=O)Cn3c(=O)oc4ccccc43)C(c3ccccc3Cl)C2)cc1 (configuration not stated) here?
Answer: 0.25 nmol/min/mg

Test system: not listed separately
Test: Ex vivo inhibition of MAOA in CD1 mouse brain homogenates assessed as inhibition of 5-HT deamination by measuring 5-HIAA metabolite levels by using at 30 mg/kg, po administered as subchronic dose via gavage for 7 days and measured 1 hr post last dose by HPLC analysis (reference value: 0.18 +/- 0.01 ug/g)
Assay type: functional
Conditions: time 7 day

Question: For COc1ccc(C2=NN(C(=O)Cn3c(=O)oc4ccccc43)C(c3ccccc3Cl)C2)cc1 (configuration not stated), which Activity is on record?
Answer: 0.31 µg/g

Test system: not listed separately
Test: Effect on locomotor activity in CD1 mouse assessed as total distance traveled at 30 mg/kg, po administered via gavage for 7 days by open field test
Assay type: ADME, organism-based
Conditions: in vivo, 168 h, time 7 day
Summary of the method: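 Each mouse placed in the centre of a 50 × 50 × 30 cm black box and video-tracked; total distance travelled over 5 min; n = 8–10.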

Question: For COc1ccc(C2=NN(C(=O)Cn3c(=O)oc4ccccc43)C(c3ccccc3Cl)C2)cc1 (configuration not stated), which Activity is on record?
Answer: Non-Toxic

Test system: Mus musculus
Test: Antidepressant-like activity in CD1 mouse assessed as reduction in immobility time at 30 mg/kg, po administered via gavage as single dose measured after 1 hr by Porsolt-forced swim test
Assay type: functional, organism-based
Conditions: not given

Question: For COc1ccc(C2=NN(C(=O)Cn3c(=O)oc4ccccc43)C(c3ccccc3Cl)C2)cc1 (configuration not stated), which Activity is on record?
Answer: Active
